Among the data in ChEMBL document CHEMBL1138243, “Design of mechanism-based inhibitors of transthyretin amyloidosis: studies with biphenyl ethers and new structural templates” (J Med Chem, 2007) are inhibition and percent fibril formation relative to control values, retold here.

Experiment [1] deals with T1, Transthyretin (Homo sapiens, UniProt P02766). Description: Inhibition of transthyretin fibril formation at pH 4.4 at 100 uM. It counts as functional. The essentials:
(§1)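 Library screen of acid-mediated TTR fibril formation at pH 4.4 with inhibitor at 100 µM. TTR was at 7.2 µM.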

Experiment [2] concerns the target T1, Transthyretin. Nature of the experiment: Inhibition of transthyretin amyloidosis assessed as fibril formation pH 4.4 at 100 uM. It counts as functional. The essentials:
as §1

Several values for one entry are separate records, joined by “and”; a condition that tells them apart may be missing. Equal entries are not always repeated.

In turn, `COc1cc(C2NC(C(=O)O)CS2)ccc1O` (stereo unspecified) came in with an inhibition against Transthyretin [1] of 0%. Besides, at Transthyretin [2], the percent fibril formation relative to control came to 116%.
`Cc1cc(C(=O)Nc2cc(Cl)ccc2O)no1`: the inhibition at Transthyretin [1] is 3.18% and 0%.
`O=C(c1cnc(Nc2ccc(F)cc2)c2ccccc12)n1ccnc1` displayed an inhibition against Transthyretin [1] of 0%.
`O=C(CSc1nccn1-c1cccc(Cl)c1)Nc1cccc2ccccc12` returned an inhibition on Transthyretin [1] of 0%. Moreover, at Transthyretin [2], the percent fibril formation relative to control was found to be 122%.
As to `O=c1/c(=C\c2ccccc2Cl)sc2nc3ccccc3n12`, at Transthyretin [1], the inhibition was found to be 29.1%. At Transthyretin [2], the percent fibril formation relative to control worked out at 71%.
`O=C(O)C1CSC(c2c(F)cccc2Cl)N1` (stereo unspecified) displayed an inhibition against Transthyretin [1] of 79.7%. Moreover, the percent fibril formation relative to control at Transthyretin [2] stood at 20.3%.
`Cn1ncc(/N=C/c2ccccc2O)c1C(=O)N1CCOCC1` yielded an inhibition on Transthyretin [1] of 50%. The percent fibril formation relative to control on Transthyretin [2] was 50%.
At Transthyretin [1], `CCOC(=O)c1sc(=S)n(-c2ccc(Br)cc2)c1N` showed an inhibition of 0%. On Transthyretin [2], the percent fibril formation relative to control is 164%.
On to `O=C(O)c1ccc(Cl)c(N2C(=O)C3C4CCC(C4)C3C2=O)c1` (stereo in doubt; 34), for which the inhibition at Transthyretin [1] was found to be 0%. Moreover, the percent fibril formation relative to control on Transthyretin [2] was found to be 104%.
Take `Cc1ccn2c(Nc3ccccc3C)c(-c3ccc(O)cc3)nc2c1`: on Transthyretin [1], the inhibition was 0%. At Transthyretin [2], the percent fibril formation relative to control was found to be 130%.
Compound `O=C(O)C1CSC(c2cccnc2)N1` (stereo unspecified) showed an inhibition on Transthyretin [1] of 0%. Besides, the percent fibril formation relative to control on Transthyretin [2] worked out at 144%.
On Transthyretin [1], `COc1ccc(/C=C2\SC(=S)N(c3ccc(O)cc3)C2=O)cc1` displayed an inhibition of 0%. For the same compound, at Transthyretin [2], the percent fibril formation relative to control turned out to be 281%.
Taken in the same sequence, the figures for `NC(=O)CSc1ncc(-c2ccc(Cl)cc2)[nH]1` were 60.8% and 39.2%.
Taken in the same sequence, the figures for `CCOC(=O)c1c(N)sc(C(=O)Nc2cc(C)cc(C)c2)c1C` were 12.2% and 87.8%.
For `Fc1ccccc1NC(=S)N(CCCN1CCOCC1)Cc1cccnc1`, the inhibition against Transthyretin [1] worked out at 0.7%. For the same compound, the percent fibril formation relative to control at Transthyretin [2] came out at 99.3%.
On to `CCN1C(=O)/C(=C/c2ccc(N(CC)CC)cc2O)SC1=S`, for which the inhibition against Transthyretin [1] worked out at 0%. Besides, the percent fibril formation relative to control on Transthyretin [2] came out at 177%.
At Transthyretin [1], `O=C1/C(=C\c2ccc(-c3ccc(Cl)cc3)o2)SC(=S)N1c1cccc(Cl)c1` had an inhibition of 0%. On Transthyretin [2], the percent fibril formation relative to control stood at 107%.
Turning to `COc1cccc(C(=O)NC(c2ccccc2)c2cc(Cl)c3cccnc3c2O)c1` (stereo unspecified), on Transthyretin [1], the inhibition was found to be 65.3%. In addition, the percent fibril formation relative to control at Transthyretin [2] amounted to 34.7%.
On Transthyretin [1], `CCN(CC)CCCN(Cc1ccco1)C(=S)Nc1ccc(OC)cc1` came in with an inhibition of 0%. Besides, the percent fibril formation relative to control at Transthyretin [2] came to 107%.
Take `Nc1cc(O)nc(SCC(=O)N2CCOCC2)n1`: the inhibition at Transthyretin [1] came to 0%. The percent fibril formation relative to control on Transthyretin [2] was 112%.
In the case of `O=C(NC(c1cccc([N+](=O)[O-])c1)c1cc(Cl)c2cccnc2c1O)c1cccnc1` (stereo unspecified), the inhibition against Transthyretin [1] came out at 27.2%. In addition, at Transthyretin [2], the percent fibril formation relative to control is 72.8%.
For `O=C(NC(c1ccco1)c1cc(Cl)c2cccnc2c1O)c1cccnc1` (stereo unspecified), at Transthyretin [1], the inhibition is 63.3%. Also, at Transthyretin [2], the percent fibril formation relative to control was found to be 36.7%.
With `O=C(NC(c1ccccc1)c1cc(Cl)c2cccnc2c1O)c1cccnc1` (stereo unspecified), the inhibition against Transthyretin [1] came out at 70.4%. The percent fibril formation relative to control at Transthyretin [2] came out at 29.6%.
For `O=C(Nc1c2c(nn1-c1cccc(Cl)c1)C[S+]([O-])C2)c1ccccc1F` (stereo unspecified) the same measures were 10.4% and 89.5%.
The compound `CSC1=NSC2=NC(=O)/C(=C\c3ccc[nH]3)C(=N)N12` showed an inhibition at Transthyretin [1] of 0%. Also, the percent fibril formation relative to control at Transthyretin [2] stood at 202%.
The compound `O=C(O)c1cccc(-c2ccc(/C=C3/SC(=S)N(c4cccc(C(F)(F)F)c4)C3=O)o2)c1` returned an inhibition on Transthyretin [1] of 0%. In addition, at Transthyretin [2], the percent fibril formation relative to control is 449%.
Turning to `FC(F)(F)c1cccc(NC(=S)N(CCCN2CCCCC2)Cc2cccs2)c1`, the inhibition against Transthyretin [1] was 13.3%. In addition, the percent fibril formation relative to control on Transthyretin [2] is 86.7%.
`Cc1ccccc1Nc1c(-c2ccc(Cl)s2)nc2ccc(Cl)cn12`: the inhibition against Transthyretin [1] is 0%. The percent fibril formation relative to control on Transthyretin [2] amounted to 306%.
In turn, `Clc1ccccc1C1CC(c2cccs2)Nc2nnnn21` (stereo unspecified) gave an inhibition against Transthyretin [1] of 100%. The percent fibril formation relative to control on Transthyretin [2] is 0%.
At Transthyretin [1], `Cc1ccn2c(Nc3ccc(F)cc3)c(-c3ccccn3)nc2c1` yielded an inhibition of 0%. The percent fibril formation relative to control at Transthyretin [2] was 162%.
On Transthyretin [1], `Cc1nc2c(C(=O)NCc3ccc(F)cc3)cnn2c(O)c1Cc1ccccc1F` gave an inhibition of 53.1%. For the same compound, the percent fibril formation relative to control at Transthyretin [2] was 46.9%.
`O=C1CCCC2=C1C(c1cccc(O)c1)NC(=S)N2` (stereo unspecified) came in with an inhibition against Transthyretin [1] of 0%. Besides, on Transthyretin [2], the percent fibril formation relative to control turned out to be 106%.
Take `O=C1NC(=S)S/C1=C\c1ccc(-c2cc(Cl)ccc2Cl)o1`: the inhibition against Transthyretin [1] was 0%. Besides, the percent fibril formation relative to control at Transthyretin [2] is 286%.
In turn, `COc1ccccc1NC(=S)N(CCCN1CCCCCC1)Cc1cccs1` displayed an inhibition on Transthyretin [1] of 0%. Further, at Transthyretin [2], the percent fibril formation relative to control was 104%.
`O=C(Nc1c2c(nn1-c1ccc(F)cc1)C[S+]([O-])C2)c1ccccc1F` (stereo unspecified) had an inhibition at Transthyretin [1] of 0%. The percent fibril formation relative to control on Transthyretin [2] turned out to be 104%.
Compound `O=C1/C(=C\c2cccc(O)c2)SC(=S)N1c1ccc(F)cc1` returned an inhibition against Transthyretin [1] of 0%. Also, the percent fibril formation relative to control on Transthyretin [2] is 309%.
For the compound `CSC1=NSC2=NC(=O)/C(=C\c3ccc(Cl)cc3)C(=N)N12`, the inhibition at Transthyretin [1] worked out at 32.9%. Also, the percent fibril formation relative to control at Transthyretin [2] amounted to 67.1%.
As for `Cc1nc2c(C(=O)NCCC(C)C)cnn2c(O)c1Cc1ccccc1F`, on Transthyretin [1], the inhibition is 91.7%. Also, the percent fibril formation relative to control on Transthyretin [2] is -86.7%.
`COc1ccc(NC(=S)N(CCCN2CCOCC2)Cc2cccnc2)cc1` returned an inhibition on Transthyretin [1] of 1.4%. Besides, on Transthyretin [2], the percent fibril formation relative to control turned out to be 98.6%.
For `CCc1ccc(Oc2cc(F)nc(N)n2)cc1` the same measures were 9.71% and 10.4%.
`O=C(O)C1CSC(c2ccc(Cl)cc2)N1` (stereo unspecified) registered an inhibition against Transthyretin [1] of 0%. Moreover, the percent fibril formation relative to control on Transthyretin [2] was found to be 142%.
For `CCCCC1NC(C(=O)O)CS1` (stereo unspecified) the same measures were 0% and 128%.
As for `CCOc1cccc2c1OC(c1cccc(Cl)c1)N1N=C(c3cccs3)CC21` (stereo unspecified), the inhibition against Transthyretin [1] was determined as 0%.
Take `Nc1nc(F)cc(Oc2ccc(F)cc2)n1`: the inhibition against Transthyretin [1] is 16%. Besides, the percent fibril formation relative to control at Transthyretin [2] turned out to be 84%.
As for `O=C(NC1CC1)c1cc(Sc2cccc(Cl)c2)nc2ccccc12`, on Transthyretin [1], the inhibition came out at 58.2%. Moreover, the percent fibril formation relative to control on Transthyretin [2] was 41.8%.
Taken in the same sequence, the figures for `COc1ccc(NC(=S)N(CCCN2CCOCC2)Cc2cccs2)cc1` were 0% and 102%.
As for `O=C1OC(c2ccc(Cl)cc2Cl)=N/C1=C/c1ccc(Cl)c(Cl)c1`, at Transthyretin [1], the inhibition is 0%. The percent fibril formation relative to control on Transthyretin [2] was 138%.
Take `CCOC(=O)c1c(N)sc(C(=O)NC2CCCCC2)c1C`: the inhibition on Transthyretin [1] is 41.9%. The percent fibril formation relative to control on Transthyretin [2] was 58.1%.
On to `Cc1nnc2c(Oc3ccc(Cl)cc3)nc3cc(Cl)ccc3n12`, for which the inhibition against Transthyretin [1] was 0%. Also, the percent fibril formation relative to control on Transthyretin [2] was found to be 114%.
Consider `CSC1=NSC2=NC(=O)/C(=C\c3ccc(O)cc3)C(=N)N12`, for which the inhibition on Transthyretin [1] was found to be 27.3%. Also, the percent fibril formation relative to control on Transthyretin [2] turned out to be 72.7%.
`O=C1/C(=C/c2ccc(Cl)cc2Cl)SC(=S)N1c1ccc(O)cc1` returned an inhibition on Transthyretin [1] of 0%. The percent fibril formation relative to control on Transthyretin [2] is 291%.
Consider `CCOC(=O)c1sc(=S)n(-c2cccc3ccccc23)c1N`, for which the inhibition against Transthyretin [1] turned out to be 0%. Moreover, the percent fibril formation relative to control on Transthyretin [2] is 146%.
As for `O=c1c2sccc2n(Cc2ccc(F)cc2Cl)c(=O)n1-c1cc(F)ccc1F`, the inhibition at Transthyretin [1] was 0%. At Transthyretin [2], the percent fibril formation relative to control amounted to 117%.
Consider `O=C(O)C1CSC(c2ccc(Cl)c(Cl)c2)N1` (stereo unspecified), for which, at Transthyretin [1], the inhibition was 0%. Besides, the percent fibril formation relative to control on Transthyretin [2] came out at 102%.
With `Oc1ccc(Nc2nc(-c3ccc(Cl)cc3)nc3ccccc23)cc1`, the inhibition against Transthyretin [1] was determined as 4.06%. The percent fibril formation relative to control on Transthyretin [2] worked out at 96%.
In the case of `COC(=O)c1sc(=S)n(-c2ccc(Cl)c(Cl)c2)c1N`, on Transthyretin [1], the inhibition was 15.6%. For the same compound, on Transthyretin [2], the percent fibril formation relative to control is 84.5%.
`Cc1ccc2nc(-c3ccc(Cl)s3)c(Nc3ccc(Cl)cc3)n2c1` came in with an inhibition against Transthyretin [1] of 0%. Besides, at Transthyretin [2], the percent fibril formation relative to control came to 113%.
As for `Oc1ccc(-c2n[nH]c(=S)o2)cc1`, the inhibition against Transthyretin [1] turned out to be 80.8%. The percent fibril formation relative to control at Transthyretin [2] was determined as 19.2%.
For `COc1ccc(C2NC(C(=O)O)CS2)cc1OC` (stereo unspecified) the same measures were 0% and 129%.
As for `O=C1OC(/C=C/c2ccc(Cl)cc2Cl)=NC/1=C\c1cccs1`, the inhibition at Transthyretin [1] was found to be 0%. The percent fibril formation relative to control on Transthyretin [2] amounted to 294%.
Turning to `Cc1ccsc1/C=c1\sc2nc(-c3cccs3)nn2c1=O`, the inhibition against Transthyretin [1] came to 22.3%. In addition, at Transthyretin [2], the percent fibril formation relative to control was found to be 77.8%.
Regarding `Clc1ccc2nc(-c3ccc(Cl)s3)c(NC3CCCCC3)n2c1`, the inhibition against Transthyretin [1] stood at 0%. In addition, the percent fibril formation relative to control on Transthyretin [2] was found to be 138%.
As for `CCCCN(CC)Cc1c(C)nc2c(ccc3ccccc32)c1O`, the inhibition at Transthyretin [1] came out at 24.3%. Moreover, on Transthyretin [2], the percent fibril formation relative to control turned out to be 75.7%.
Compound `Cc1nc2ccc(Cl)cc2c(O)c1CN1CCCC1` had an inhibition against Transthyretin [1] of 18.2%. Also, the percent fibril formation relative to control on Transthyretin [2] amounted to 81.8%.
For the compound `NN1C(=O)/C(=C\c2ccc(Cl)cc2)NC1=S`, at Transthyretin [1], the inhibition was 0%. On Transthyretin [2], the percent fibril formation relative to control stood at 131%.
`Nc1nc(F)cc(Oc2ccccc2F)n1` came in with an inhibition at Transthyretin [1] of 45.6%. Also, the percent fibril formation relative to control on Transthyretin [2] amounted to 54.4%.
Compound `O=C(O)C1CSC(c2ccc(Cl)cc2Cl)N1` (stereo unspecified) gave an inhibition against Transthyretin [1] of 77.7%. Besides, the percent fibril formation relative to control on Transthyretin [2] is 22.3%.

Broadly, the inhibition is the share of the control response that was lost under treatment.
